Screening data deposited in PubChem by The Scripps Research Institute Molecular Screening Center.
M5 antag: human M5 muscarinic receptor antagonists, primary screen, CHO cells, Fluo-8 calcium fluorescence | hit rate 0.59% among 360,000 | inhibition, % at 3 µM | Muscarinic acetylcholine receptor M5 (Homo sapiens), P08912 | CHO-hM5 cells, ACh EC80;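 active means inhibition above a per-plate cutoff, the mean of that plate's test compounds plus 3 SD, cut at about 27% in these data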;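 further: 0% = acetylcholine EC80 with DMSO and 100% = DMSO without agonist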
Target sequence (P08912 whole entry, looked up): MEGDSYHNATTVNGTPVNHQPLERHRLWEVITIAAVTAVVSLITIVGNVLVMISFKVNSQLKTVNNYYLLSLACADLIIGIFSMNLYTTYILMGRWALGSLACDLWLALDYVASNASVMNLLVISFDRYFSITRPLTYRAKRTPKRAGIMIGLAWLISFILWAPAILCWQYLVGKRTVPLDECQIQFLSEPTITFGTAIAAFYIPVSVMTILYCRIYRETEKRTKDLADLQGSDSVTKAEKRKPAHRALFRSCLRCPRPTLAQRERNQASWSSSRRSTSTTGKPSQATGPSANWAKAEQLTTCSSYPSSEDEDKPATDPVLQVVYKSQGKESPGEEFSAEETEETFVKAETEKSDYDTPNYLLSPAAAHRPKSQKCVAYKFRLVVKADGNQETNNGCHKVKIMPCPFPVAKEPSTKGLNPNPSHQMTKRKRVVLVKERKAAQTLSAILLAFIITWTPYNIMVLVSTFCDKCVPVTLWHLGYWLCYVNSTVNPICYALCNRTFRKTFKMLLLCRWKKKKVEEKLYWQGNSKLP
CHRM5 PAM: human M5 muscarinic receptor positive allosteric modulators, primary screen, CHO-K1 cells, Fluo-8 calcium fluorescence | activation, % at 3 µM | Muscarinic acetylcholine receptor M5 (Homo sapiens), P08912 | hit rate 0.3% among 360,000 | AID 624038, 2012 | CHO-K1 hM5, ACh EC20 PAM; 0% = ACh EC20, 100% = ACh EC100;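 active means activation above the run cutoff, the mean activation of all test compounds plus 3 SD, cut at about 18% in these data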
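System: CHO-K1 cell line with stable human muscarinic M5 receptor expression | Also added: EC20 acetylcholine as agonist stimulus | Compound: One concentration, 3 µM final (nominal) | Timing: Fluo-8 loading 80 min at 37 °C plus 30 min room temperature | Measured by: Fluo-8 calcium dye fluorescence, kinetic read | Read-out basis: % activation, ACh-normalized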
CHRM5 agonist: human M5 muscarinic receptor agonists, primary screen, CHO-K1 cells, Fluo-8 calcium fluorescence; activation, % at 3 µM; AID 624037, 2012; CHO-K1 hM5 cells; 0% DMSO wells, 100% maximal acetylcholine response; hit rate 0.19% among 360,000;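 active means activation above the run's mean over test compounds plus 3 SD, cut at about 23% in these data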;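 further: signal is peak over basal fluorescence ratio across the kinetic read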
M1 PAM: human M1 muscarinic receptor positive allosteric modulators, primary screen, CHO-K1 cells, Fluo-8 calcium fluorescence, 1536-well; Muscarinic acetylcholine receptor M1 (Homo sapiens), P11229; hit rate 0.088% among 360,000; CHO-K1 hM1, ACh EC20; 0% = ACh EC20, 100% = maximal ACh; activation, % at 3 µM; AID 588819, 2011; in the data active means activation above about 19%, passing the limit was not always enough
M1 antag: human M1 muscarinic receptor antagonists, primary screen, CHO-K1 cells, Fluo-8 calcium fluorescence, 1536-well; Muscarinic acetylcholine receptor M1 (Homo sapiens), P11229; CHO-K1 hM1, ACh EC80 antagonist; inhibition, % at 3 µM; hit rate 1.3% among 360,000; AID 588852, 2011;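 active means percent inhibition above its own plate's cutoff, namely the mean of that plate's compound wells plus 3 SD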;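 further: peak over basal fluorescence ratio during 140 s after agonist addition; 0% = ACh EC80 plus DMSO and 100% = DMSO alone without agonist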
CHRM1 agonist: human M1 muscarinic receptor agonists, primary screen, Fluo-8 calcium fluorescence, CHO-K1 cells, HTS | Muscarinic acetylcholine receptor M1 (Homo sapiens), P11229 | CHO-K1 hM1, agonist mode; 0% DMSO, 100% acetylcholine EC100 | activation, % at 3 µM | hit rate 0.33% among 360,000 | AID 588814, 2011;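 active means activation above the run's mean compound activation plus 3 SD, cut at about 16% in these data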;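 further: peak over basal fluorescence ratio within a 140 s kinetic read after compound addition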
The depositor's hits bear a star; · = no result given. Only some compounds are listed: those with a hit (about 2% of all), similar ones and a draw of the others.

SMILES	M5 antag	CHRM5 PAM	CHRM5 agonist	M1 PAM	M1 antag	CHRM1 agonist
CCCCOC(=O)Cn1c(=O)n(CC(=O)OCCCC)c2ccccc21	-4	1	-5	1	-4	-4
C=CC[C@H](CC(=O)N(CCO)Cc1ccccc1)C(=O)NC[C@H](OC(=O)[C@@H](CC=C)Cc1ccc(F)cc1)c1ccccc1	20	-30	0	-28	43*	-8
O=C(Nc1ccccc1N1CCOCC1)c1ccccc1NS(=O)(=O)c1ccc(F)c(F)c1	23	36*	14	-1	-13	14
CN(C)C(C)(C)C#CCC(c1ccccc1)c1ccccc1	46*	-20	-8	-25	87*	-7
O=C(NCc1ccncc1)Nc1cccc(Cl)c1	-5	2	-7	4	-8	-3
COC(=O)c1ccc(Cn2c(O)c(N=O)c3ccccc32)o1	-1	-6	2	13	-14	11
COc1ccc(NC(=O)CN(Cc2ccccc2)Cc2ccccc2)cc1S(N)(=O)=O	0	-5	4	3	3	-4
COCCN1C(=O)COc2ccccc2C1C(=O)NC1CCCC1 (centres undefined)	-11	4	0	·	·	·
CN(C)CCC(=O)N1c2ccccc2Sc2ccc(C(F)(F)F)cc21	100*	-32	-23	-29	99*	-9
Cc1csc(NC(=O)c2cc(-c3ccccc3)nc3ccccc23)n1	28*	-18	-1	-8	19	-7
O=C1NC[C@H](Cc2ccc(O)cc2)N(C[C@@H]2CCCN2C[C@H](Cc2ccccc2)N2C[C@H](Cc3ccc(O)cc3)N(CC3CCCCCC3)C(=O)C2=O)C1=O	-9	3	1	·	·	·
c1ccc(CCNc2ccnc3cc4ccccc4cc23)cc1	36*	-33	-5	-21	42*	-3
O=C(NCCc1ccc(F)cc1)c1cccc2c1C(=O)c1ccc(N3CCC(Cc4ccccc4)CC3)cc1S2(=O)=O	11	4	0	0	-4	20*
O=C(c1cnc(Cc2c[nH]c3ccccc23)c(I)c1)N1CCOCC1	7	-3	0	2	-18	-7
CN1CCN(Cc2cccc(Oc3ccc(Cl)cc3)c2)CC1	35*	-16	-6	-22	17	-8
COc1ccc(NC(=S)N2CCN(C(c3ccccc3)c3ccccc3)CC2)cc1OC	23	-19	-10	-25	38*	-8
Fc1ccccc1C1c2[nH]c3ccccc3c2CCN1CCCn1cccn1 (centres undefined)	7	-5	-12	-22	38*	-8
COc1ccc(OCCNC(=O)C(c2ccccc2)c2ccccc2)cc1	-3	-7	-5	5	-2	-4
COc1ccccc1C(c1c(N)n(C)c(=O)n(C)c1=O)C(C)[N+](=O)[O-] (centres undefined)	28*	-15	-8	3	6	-2
CC(C)(C)n1nnnc1C(c1ccccc1)N1CCN(c2ccc(C(F)(F)F)cn2)CC1 (centres undefined)	0	0	-2	·	·	·
COc1ccccc1C(CNC(=O)C1COc2ccccc2O1)N1CCCC1 (centres undefined)	25	-38	-8	-24	77*	-6
CCOC(=O)c1c(NC(=S)N2CCN(C)CC2)sc2c1CCN(C(=O)OCC)C2	-1	7	5	15	-12	23*
COCC(=O)N(C)C[C@@H]1Oc2ncc(Br)cc2C(=O)N([C@@H](C)CO)C[C@H]1C	-5	4	1	13	-15	2
CCOCc1nnc(NC(=O)C2c3ccccc3Oc3ccccc32)s1	1	-1	28*	-13	12	6
COc1ccc(C2/C=C\CN(C(=O)Nc3ccc(C(F)(F)F)cc3)CC(=O)N2Cc2ccc(F)cc2)cc1 (centres undefined)	18	-29	2	-21	38*	-3
SMILES	M5 antag	CHRM5 PAM	CHRM5 agonist	M1 PAM	M1 antag	CHRM1 agonist
COC(=O)[C@@]1(Cc2ccc(OC)cc2)[C@@H]2C(=CC(=O)[C@H]2CC(=O)C(=O)N2CCCC2)CN1C(=O)c1ccccc1	-9	19*	0	8	2	-4
CCNC(=O)C1CCCN(C(=O)Cc2ccc3ccccc3c2)CC1 (centres undefined)	-3	-1	1	1	-11	1
COc1cccc(CN2CC(C(=O)NCCOc3ccccc3F)CCC2=O)c1 (centres undefined)	20	-5	-4	2	-6	-2
O=C(/C(N=Nc1cccc([N+](=O)[O-])c1)=C(/O)c1ccc(Br)cc1)C(F)(F)F	24	-20	4	-20	48*	-1
COc1ccc(Cc2nc3ccc(C(=O)N(C)Cc4nccn4C)cc3o2)cc1	3	-7	-3	-3	-4	-9
CCNC(=O)C1(C)CCCN(C(=O)c2cccc(C)c2C)C1 (centres undefined)	-5	0	-2	-2	2	-3
O=C(c1ccccc1NS(=O)(=O)c1ccc([N+](=O)[O-])cc1[N+](=O)[O-])N1O[C@@H]2C=C[C@H]1C2	-2	1	0	12	-17	1
c1ccc2cc(N3CCCCC3)ccc2c1	-2	8	1	6	-16	-2
NC(=O)C1(Nc2ccc(Br)cc2)CCCC1	16	3	2	11	-15	1
CN(C1=NS(=O)(=O)N=C(N(C)c2ccccc2)O1)c1ccccc1	21	5	0	-2	6	-2
O=C(NCC[C@H]1CC[C@@H](NC(=O)C2CCC2)[C@@H](CO)O1)c1cc(Cl)cc(Cl)c1	6	0	1	·	·	·
Cc1ccc(NC(=O)c2ncn(CCCNCCCc3ccccc3)n2)cc1C	10	-1	0	1	-5	18*
O=C(CN1CCCC1)N1c2ccccc2Sc2ccccc21	59*	-14	-10	-22	97*	-5
CC1=C(C)C(=O)C(N2CCOCC2)=CC1=O	12	21*	7	8	-5	-3
Cc1ccccc1S(=O)(=O)NC(=O)C1(C)CCN1C(=O)Cc1ccccc1Cl (centres undefined)	1	-6	-1	7	-18	-3
CCCn1cc(SCC(=O)Nc2ccc3c(c2)OCO3)c2ccccc21	5	-20	29*	-10	-3	0
